Reference: ChEMBL document CHEMBL3525946, “Species comparison of in vivo P-glycoprotein-mediated brain efflux using mdr1a-deficient rats and mice” (Drug Metab Dispos, 2012)
Blank lines part the entries; values can stand above or below the compound they belong to.

Assays:
[1] = Percentage unbound in Crl:NMRI(Han) mouse plasma at 1 uM after 5 hrs by equilibrium dialysis method; type: ADME, cell-free
Outline: (§1)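 Equilibrium dialysis (12-14 kDa membrane) of plasma or brain homogenate from naïve male Sprague-Dawley rats or Crl:NMRI(Han) mice. Donor side spiked to 1 µM final; receiver phosphate buffer pH 7.4; 37°C for 5 h. Buffer phase quantified by LC-MS. Brain fu corrected for homogenate dilution to intact tissue. Mean of two independent determinations.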

[2] = Total plasma concentration in wild type Sprague-Dawley rat expressing Abcb1a treated with venlafaxine at 9 mg/kg/day administered through continuous minipump treatment for 3 days by UPLC-MS analysis; type: ADME, organism-based; conditions: other: continuous minipump
Outline: (§2)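 Subcutaneous osmotic minipump infusion for 3 days to steady state, implanted under isoflurane (rats 10 µl/h, mice 1 µl/h). Mdr1a-deficient (SD-Abcb1a knockout rats; Crl:CF1-Abcb1a mutant mice) and wild-type animals, n=3-5 per group. After decapitation, EDTA plasma and whole brain (homogenized 1:4 in 70% acetonitrile) were precipitated with internal standard. Parent and metabolites quantified by UPLC-MS. Mean ± SEM.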

[3] = Total drug level in wild type Sprague-Dawley rat brain expressing Abcb1a treated with venlafaxine at 9 mg/kg/day administered through continuous minipump treatment for 3 days by UPLC-MS analysis; type: ADME, organism-based; conditions: other: continuous minipump, read-out: Drug uptake; outline: as §2
[4] = Total brain to plasma partition coefficient of the compound in wild type Sprague-Dawley rat expressing Abcb1a treated with venlafaxine at 9 mg/kg/day administered through continuous minipump treatment for 3 days; type: ADME, organism-based; conditions: brain and plasma, other: continuous minipump
Outline: (§3)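 Kp is total brain concentration divided by total plasma concentration at steady state. Measured after a 3-day subcutaneous osmotic minipump infusion in mdr1a-deficient or wild-type rats or mice, n=3-5. Concentrations determined by UPLC-MS in plasma and in whole-brain homogenate (70% acetonitrile). Mean ± SEM.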

[5] = Total plasma concentration in mdr1a-deficient rat treated with venlafaxine at 9 mg/kg/day administered through continuous minipump treatment for 3 days by UPLC-MS analysis; type: ADME, organism-based; conditions: other: continuous minipump; outline: as §2
[6] = Total drug level in mdr1a-deficient rat brain treated with venlafaxine at 9 mg/kg/day administered through continuous minipump treatment for 3 days by UPLC-MS analysis; type: ADME, organism-based; conditions: other: continuous minipump, read-out: Drug uptake; outline: as §2
[7] = Total brain to plasma partition coefficient of the compound in mdr1a-deficient rat treated with venlafaxine at 9 mg/kg/day administered through continuous minipump treatment for 3 days; type: ADME, organism-based; conditions: brain and plasma, other: continuous minipump; outline: as §3
[8] = Total plasma concentration in mdr1a-deficient mouse treated with venlafaxine at 12 mg/kg/day administered through continuous minipump treatment for 3 days by UPLC-MS analysis; type: ADME, organism-based; conditions: other: continuous minipump; outline: as §2
[9] = Total drug level in mdr1a-deficient mouse brain treated with venlafaxine at 12 mg/kg/day administered through continuous minipump treatment for 3 days by UPLC-MS analysis; type: ADME, organism-based; conditions: other: continuous minipump, read-out: Drug uptake; outline: as §2
[10] = Total brain to plasma partition coefficient of the compound in mdr1a-deficient mouse treated with venlafaxine at 12 mg/kg/day administered through continuous minipump treatment for 3 days; type: ADME, organism-based; conditions: other: continuous minipump; outline: as §3
[11] = Percentage unbound in Sprague-Dawley rat plasma at 1 uM after 5 hrs by equilibrium dialysis method; type: ADME, cell-free; outline: as §1
[12] = Percentage unbound in Sprague-Dawley rat brain at 1 uM after 5 hrs by equilibrium dialysis method; type: ADME, tissue-based; outline: as §1
[13] = Total plasma concentration in wild type Crl:CF1 mouse expressing Abcb1a mutant treated with venlafaxine at 12 mg/kg/day administered through continuous minipump treatment for 3 days by UPLC-MS analysis; type: ADME, organism-based; conditions: other: continuous minipump; outline: as §2
[14] = Total drug level in wild type Crl:CF1 mouse brain expressing Abcb1a mutant treated with venlafaxine at 12 mg/kg/day administered through continuous minipump treatment for 3 days by UPLC-MS analysis; type: ADME, organism-based; conditions: other: continuous minipump, read-out: Drug uptake; outline: as §2
[15] = Total brain to plasma partition coefficient of the compound in wild type Crl:CF1 mouse expressing Abcb1a mutant treated with venlafaxine at 12 mg/kg/day administered through continuous minipump treatment for 3 days; type: ADME, organism-based; conditions: other: continuous minipump; outline: as §3
[16] = Unbound brain to plasma partition coefficient of the compound in wild type Sprague-Dawley rat expressing Abcb1a treated with venlafaxine at 9 mg/kg/day administered through continuous minipump treatment for 3 days; type: ADME, organism-based; conditions: other: continuous minipump, read-out: K(p,uu,brain)
Outline: (§4)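 Kp,uu is (Cbrain,total × fu,brain)/(Cplasma,total × fu,plasma). Total concentrations were measured at steady state after a 3-day subcutaneous minipump infusion in knockout or wild-type animals. Species-matched free fractions came from 5 h, 37°C equilibrium dialysis at 1 µM in naïve plasma and brain homogenate.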

[17] = Unbound brain to plasma partition coefficient of the compound in mdr1a-deficient Sprague-Dawley rat treated with venlafaxine at 9 mg/kg/day administered through continuous minipump treatment for 3 days; type: ADME, organism-based; conditions: other: continuous minipump, read-out: K(p,uu,brain); outline: as §4
[18] = Percentage unbound in Crl:NMRI(Han) mouse brain at 1 uM after 5 hrs by equilibrium dialysis method; type: ADME, tissue-based; outline: as §1
[19] = Unbound brain to plasma partition coefficient of the compound in wild type Crl:CF1 mouse expressing Abcb1a mutant treated with venlafaxine at 12 mg/kg/day administered through continuous minipump treatment for 3 days; type: ADME, organism-based; conditions: other: continuous minipump, read-out: K(p,uu,brain); outline: as §4
[20] = Unbound brain to plasma partition coefficient of the compound in mdr1a-deficient mouse treated with venlafaxine at 12 mg/kg/day administered through continuous minipump treatment for 3 days; type: ADME, organism-based; conditions: other: continuous minipump, read-out: K(p,uu,brain); outline: as §4
[21] = Total plasma concentration in wild type Sprague-Dawley rat expressing Abcb1a at 6 mg/kg/day administered through continuous minipump treatment for 3 days by UPLC-MS analysis; type: ADME, organism-based; conditions: other: continuous minipump; outline: as §2
[22] = Total drug level in wild type Sprague-Dawley rat brain expressing Abcb1a at 6 mg/kg/day administered through continuous minipump treatment for 3 days by UPLC-MS analysis; type: ADME, organism-based; conditions: other: continuous minipump, read-out: Drug uptake; outline: as §2
[23] = Total brain to plasma partition coefficient of the compound in wild type Sprague-Dawley rat expressing Abcb1a at 6 mg/kg/day administered through continuous minipump treatment for 3 days; type: ADME, organism-based; conditions: brain and plasma, other: continuous minipump; outline: as §3
[24] = Total plasma concentration in mdr1a-deficient Sprague-Dawley rat at 6 mg/kg/day administered through continuous minipump treatment for 3 days by UPLC-MS analysis; type: ADME, organism-based; conditions: other: continuous minipump; outline: as §2
[25] = Total drug level in mdr1a-deficient rat brain at 6 mg/kg/day administered through continuous minipump treatment for 3 days by UPLC-MS analysis; type: ADME, organism-based; conditions: other: continuous minipump, read-out: Drug uptake; outline: as §2
[26] = Total brain to plasma partition coefficient of the compound in mdr1a-deficient rat at 6 mg/kg/day administered through continuous minipump treatment for 3 days; type: ADME, organism-based; conditions: brain and plasma, other: continuous minipump; outline: as §3
[27] = Total plasma concentration in wild type Crl:CF1 mouse expressing Abcb1a mutant at 3 mg/kg/day administered through continuous minipump treatment for 3 days by UPLC-MS analysis; type: ADME, organism-based; conditions: other: continuous minipump; outline: as §2
[28] = Total drug level in wild type Crl:CF1 mouse brain expressing Abcb1a mutant at 3 mg/kg/day administered through continuous minipump treatment for 3 days by UPLC-MS analysis; type: ADME, organism-based; conditions: other: continuous minipump, read-out: Drug uptake; outline: as §2
[29] = Total brain to plasma partition coefficient of the compound in wild type Crl:CF1 mouse expressing Abcb1a mutant at 3 mg/kg/day administered through continuous minipump treatment for 3 days; type: ADME, organism-based; conditions: other: continuous minipump; outline: as §3
[30] = Total plasma concentration in mouse at 3 mg/kg/day administered through continuous minipump treatment for 3 days by UPLC-MS analysis; type: ADME, organism-based; conditions: other: continuous minipump; outline: as §2
[31] = Total drug level in mdr1a-deficient mouse brain at 3 mg/kg/day administered through continuous minipump treatment for 3 days by UPLC-MS analysis; type: ADME, organism-based; conditions: other: continuous minipump, read-out: Drug uptake; outline: as §2
[32] = Total brain to plasma partition coefficient of the compound in mdr1a-deficient mouse at 3 mg/kg/day administered through continuous minipump treatment for 3 days; type: ADME, organism-based; conditions: other: continuous minipump; outline: as §3
[33] = Unbound brain to plasma partition coefficient of the compound in wild type Sprague-Dawley rat expressing Abcb1a at 6 mg/kg/day administered through continuous minipump treatment for 3 days; type: ADME, organism-based; conditions: other: continuous minipump, read-out: K(p,uu,brain); outline: as §4
[34] = Unbound brain to plasma partition coefficient of the compound in mdr1a-deficient rat at 6 mg/kg/day administered through continuous minipump treatment for 3 days; type: ADME, organism-based; conditions: other: continuous minipump, read-out: K(p,uu,brain); outline: as §4
[35] = Unbound brain to plasma partition coefficient of the compound in wild type Crl:CF1 mouse expressing Abcb1a mutant at 3 mg/kg/day administered through continuous minipump treatment for 3 days; type: ADME, organism-based; conditions: other: continuous minipump, read-out: K(p,uu,brain); outline: as §4
[36] = Unbound brain to plasma partition coefficient of the compound in mdr1a-deficient mouse at 3 mg/kg/day administered through continuous minipump treatment for 3 days; type: ADME, organism-based; conditions: other: continuous minipump, read-out: K(p,uu,brain); outline: as §4

fraction unbound at 5 h, 1 µM [1]: > 0.99 | concentration at 72 h [2]: 4.5 ng/mL | concentration at 72 h [3]: 4.4 ng/g | Kp at 72 h [4]: 1 | concentration at 72 h [5]: 11 ng/mL | concentration at 72 h [6]: 33 ng/g | Kp at 72 h [7]: 3.3 | concentration at 72 h [8]: 7.5 ng/mL | concentration at 72 h [9]: 40 ng/g | Kp at 72 h [10]: 5.7 | fraction unbound at 5 h, 1 µM [11]: 0.89 | fraction unbound at 5 h, 1 µM [12]: 0.35 | concentration at 72 h [13]: 5.7 ng/mL | concentration at 72 h [14]: 10 ng/g | Kp at 72 h [15]: 1.8 | Kp uu at 72 h [16]: 0.38 | Kp uu at 72 h [17]: 1.2 | fraction unbound at 5 h, 1 µM [18]: 0.45 | Kp uu at 72 h [19]: 0.8 | Kp uu at 72 h [20]: 2.4
SMILES: CN(C)CC(c1ccc(O)cc1)C1(O)CCCCC1 (stereo not given) [DESVENLAFAXINE]

fraction unbound at 5 h, 1 µM [1]: 0.002 | concentration at 72 h [21]: 18 ng/mL | concentration at 72 h [22]: 3 ng/g | Kp at 72 h [23]: 0.19 | concentration at 72 h [24]: 22 ng/mL | concentration at 72 h [25]: 14 ng/g | Kp at 72 h [26]: 0.64 | concentration at 72 h [27]: 51 ng/mL | concentration at 72 h [28]: 25 ng/g | Kp at 72 h [29]: 0.49 | concentration at 72 h [30]: 32 ng/mL | concentration at 72 h [31]: 41 ng/g | Kp at 72 h [32]: 1.3 | fraction unbound at 5 h, 1 µM [11]: 0.001 | fraction unbound at 5 h, 1 µM [12]: 0.001 | Kp uu at 72 h [33]: 0.19 | Kp uu at 72 h [34]: 0.64 | fraction unbound at 5 h, 1 µM [18]: 0.001 | Kp uu at 72 h [35]: 0.25 | Kp uu at 72 h [36]: 0.64
SMILES: O=C1CCc2ccc(OCCCCN3CCN(c4cccc(Cl)c4Cl)CC3)cc2N1 [ARIPIPRAZOLE]
